# pIC50: −log10 of the molar value. Activity calls are given as the source filed them. No cut-off for these calls is given here.
# How the values were obtained:
# [1] = Growth inhibition of human EAhy926 cells measured after 72 hrs by MTT assay; type: functional, cell-based; conditions: EA.hy 926, 72 h
# How it was run: (§1)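 Cells seeded at 1 x 10^4/100 µL, treated 24 h later with drug diluted from 2 mmol/L DMSO stock (0.01% DMSO final), 72 h incubation. MTT added for 3 h at 37°C, formazan dissolved in 0.1 N HCl/isopropanol, OD read at 550/630 nm. Eight replicates per concentration, mean ± SD. IC50 from curve fitting. Cells kept at 37°C in humidified CO2.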
# [2] = Growth inhibition of human K562 cells measured after 72 hrs by MTT assay; type: functional, cell-based; conditions: K562, 72 h; how it was run: as §1
# [3] = Growth inhibition of human HepG2 cells measured after 72 hrs by MTT assay; type: functional, cell-based; conditions: HepG2, 72 h; how it was run: as §1
# [4] = Cytostatic activity against human HaCaT cells assessed as cell survival up to 25 uM measured after 72 hrs by MTT assay relative to control; type: functional
# EA.hy 926 [5] = experiment: Antiangiogenic activity against human EAhy926 assessed as inhibition of capillary tube formation at 0.11 uM after 72 hrs by matrigel assay; type: functional
# How it was run: (§2)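 EA.hy 926 cells (4 x 10^4) plated onto Matrigel pre-set 30 min at 37°C in complete DMEM; after 24 h medium replaced by EBM2 alone (control) or EBM2 with 0.28 µM or 0.11 µM drug. Capillary tube formation followed by inverted microscopy up to 72 h.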
# [6] = Cytostatic activity against human MCF7 cells assessed as cell survival up to 25 uM measured after 72 hrs by MTT assay relative to control; type: functional
# [7] = Cell cycle arrest in human HepG2 cells assessed as decrease in accumulation of G2/M phase at growth inhibitory IC50 measured after 72 hrs by propidium iodide-staining based FACS analysis; type: functional
# [8] = Cytostatic activity against human NHEK cells assessed as cell survival up to 25 uM measured after 72 hrs by MTT assay relative to control; type: ADME, cell-based; conditions: read-out: Survival
# [9] = Antiproliferative activity against human MCF10A cells measured after 72 hrs by MTT assay; type: cell-based; conditions: MCF-10A
# How it was run: (§3)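 Cells seeded at 1 × 10^4 per well and left 24 h, then exposed to graded compound concentrations (stock 2 mmol/L in DMSO, final DMSO 0.01% in medium) for 72 h at 37 °C in humidified CO2. MTT (5 mg/mL) added for 3 h; formazan dissolved in 0.1 N HCl/isopropanol and read at 550/630 nm. Eight replicate wells per concentration; IC50 from curve fitting.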
# HepG2 [10] = experiment: Induction of apoptosis in human HepG2 cells assessed as increase in apoptotic cells at growth inhibitory IC50 measured after 48 hrs by Annexin V-FITC/propidium iodide staining-based flow cytometric analysis relative to control; type: functional, cell-based
# [11] = Cell cycle arrest in human HepG2 cells assessed as decrease in G0/G1 phase at growth inhibitory IC50 measured after 24 hrs by propidium iodide-staining based FACS analysis; type: functional
# Sus scrofa [12] = species: Sus scrofa; experiment: Induction of porcine brain tubulin polymerization assessed as time required to reach maxium effect at 10 uM measured every 1 min for 40 mins in presence of GTP
# [13] = Cell cycle arrest in human HepG2 cells assessed as decrease in S phase at growth inhibitory IC50 measured after 24 hrs by propidium iodide-staining based FACS analysis; type: functional
# EA.hy 926 [14] = experiment: Induction of apoptosis in human EAhy926 cells assessed as increase in apoptotic cells at growth inhibitory IC50 measured after 48 hrs by Annexin V-FITC/propidium iodide staining-based flow cytometric analysis relative to control; type: functional, cell-based
# [15] = Cell cycle arrest in human HepG2 cells assessed as accumulation of hypoploid sub-G1 cells at growth inhibitory IC50 measured after 72 hrs by propidium iodide-staining based FACS analysis; type: functional
# [16] = Antiproliferative activity against mouse Colon 26 cells measured after 72 hrs by MTT assay; type: functional, cell-based; conditions: Colon 26, 72 h; how it was run: as §3
# [17] = Antiproliferative activity against CA-4-resistant human A549 cells measured after 72 hrs by MTT assay; type: functional, cell-based; conditions: A549, 72 h; how it was run: as §3
# Sus scrofa [18] = species: Sus scrofa; experiment: Inhibition of porcine brain tubulin polymerization at 50 uM measured every 1 min for 40 mins in presence of GTP
# HepG2 [19] = experiment: Induction of apoptosis in human HepG2 cells assessed as necrotic cells at 0.11 uM measured after 48 hrs by Annexin V-FITC/propidium iodide staining-based flow cytometric analysis relative to control; type: functional
# [20] = Antiproliferative activity against CA-4-resistant human HT-29 cells measured after 72 hrs by MTT assay; type: functional, cell-based; conditions: HT-29, 72 h; how it was run: as §3
# Sus scrofa [21] = species: Sus scrofa; experiment: Inhibition of porcine brain tubulin polymerization at 10 uM measured every 1 min for 40 mins in presence of GTP
# [22] = Cell cycle arrest in human HepG2 cells assessed as accumulation of cells with 4N DNA content at growth inhibitory IC50 measured after 24 hrs by propidium iodide-staining based FACS analysis relative to control; type: functional; parameters: scale not given: the % may be the effect or the level left
# [23] = Cytostatic activity against human MDA-MB-231 cells assessed as cell survival up to 25 uM measured after 72 hrs by MTT assay relative to control; type: functional
# EA.hy 926 [24] = experiment: Induction of apoptosis in human EAhy926 cells assessed as necrotic cells at 0.11 uM measured after 48 hrs by Annexin V-FITC/propidium iodide staining-based flow cytometric analysis relative to control; type: functional
# [25] = Cell cycle arrest in human HepG2 cells assessed as >4N DNA content at growth inhibitory IC50 measured after 24 hrs by propidium iodide-staining based FACS analysis relative to control; type: functional; parameters: scale not given: the % may be the effect or the level left
# [26] = Cell cycle arrest in human HepG2 cells assessed as accumulation in G2/M phase at growth inhibitory IC50 measured after 8 hrs by propidium iodide-staining based FACS analysis (reference value: 28%); type: functional; parameters: scale not given: the % may be the effect or the level left
# A549 = experiment: Potency index, ratio of combretastatin A-4 IC50 to compound IC50 for human A549 cells; type: functional
# Sus scrofa [27] = species: Sus scrofa; experiment: Inhibition of porcine brain tubulin polymerization measured every 1 min for 40 mins in presence of GTP
# [28] = Antiproliferative activity against CA-4-resistant human MDA-MB-231 cells measured after 72 hrs by MTT assay; type: functional, cell-based; conditions: MDA-MB-231, 72 h; how it was run: as §1
# [29] = Antiproliferative activity against human MCF7 cells measured after 72 hrs by MTT assay; type: functional, cell-based; conditions: MCF7, 72 h; how it was run: as §1
# [30] = Cytotoxicity against human NHEK measured after 72 hrs by MTT assay; type: toxicity; how it was run: as §1
# HepG2 [31] = experiment: Cytostatic activity against human HepG2 cells up to 25 uM measured after 72 hrs by MTT assay; type: functional, cell-based; how it was run: as §1
# HepG2 [32] = experiment: Induction of micronuclei formation in human HepG2 cells at 185 to 190 nM measured after 24 hrs by DAPI staining based immunofluorescence analysis; type: functional, cell-based
# How it was run: (§4)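 HepG2 cells grown on coverslips were treated 24 h with 185 nM drug, with 0.01% DMSO vehicle as control. Cells fixed in 3.7% buffered paraformaldehyde and immunostained for β-tubulin (AlexaFluor-488 secondary, 40 min). F-actin labelled with phalloidin, DNA with DAPI mounting medium. Imaged by fluorescence microscopy.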
# HepG2 [33] = experiment: Inhibition of beta-tubulin polymerization in human HepG2 cells assessed as induction of mitotic ploidity at 185 to 190 nM measured after 24 hrs by DAPI staining based immunofluorescence analysis; type: cell-based; how it was run: as §4
# HepG2 [34] = experiment: Induction of apoptosis in human HepG2 cells assessed as necrotic cells at 0.19 to 0.28 uM measured after 48 hrs by Annexin V-FITC/propidium iodide staining-based flow cytometric analysis relative to control; type: functional
# HepG2 [35] = experiment: Inhibition of beta-tubulin polymerization in human HepG2 cells assessed as DNA fragmentation at 185 to 190 nM measured after 24 hrs by DAPI staining based immunofluorescence analysis; type: cell-based; how it was run: as §4
# [36] = Cytostatic activity against human MCF10A cells assessed as cell survival up to 25 uM measured after 72 hrs by MTT assay relative to control; type: ADME, cell-based, MCF-10A; conditions: read-out: Survival
# [37] = Antiproliferative activity against human HaCaT cells measured after 72 hrs by MTT assay; type: functional, cell-based; how it was run: as §3
# HT-29 = experiment: Potency index, ratio of IC50 for combretastatin A-4 to IC50 for test compound against human HT-29 cells; type: functional
# [38] = Cell cycle arrest in human HepG2 cells assessed as increase in G2/M phase accumulation at growth inhibitory IC50 after 8 hrs by propidium iodide-staining based FACS analysis relative to combretastatin A-4; type: functional; parameters: scale not given: the % may be the effect or the level left
# Colon 26 = experiment: Potency index, ratio of combretastatin A-4 IC50 to compound IC50 for mouse Colon 26 cells; type: functional
# EA.hy 926 [39] = experiment: Induction of apoptosis in human EAhy926 cells assessed as necrotic cells at 0.19 to 0.28 uM measured after 48 hrs by Annexin V-FITC/propidium iodide staining-based flow cytometric analysis relative to control; type: functional
# HepG2 [40] = experiment: Inhibition of beta-tubulin polymerization in human HepG2 cells assessed as formation of pseudo G1 phase multinucleated cells at 185 to 190 nM measured after 24 hrs by DAPI staining based immunofluorescence analysis; type: cell-based; how it was run: as §4
# EA.hy 926 [41] = experiment: Antiangiogenic activity against human EAhy926 assessed as inhibition of capillary tube formation at 0.28 uM after 72 hrs by matrigel assay; type: functional; how it was run: as §2
# HepG2 [42] = experiment: Inhibition of beta-tubulin polymerization in human HepG2 cells assessed as multi-polar spindle formation at 185 to 190 nM measured after 24 hrs by DAPI staining based immunofluorescence analysis; type: cell-based; how it was run: as §4
# EA.hy 926 [43] = experiment: Cytostatic activity against human EAhy926 cells up to 25 uM measured after 72 hrs by MTT assay; type: functional, cell-based; how it was run: as §1
# K562 = experiment: Cytostatic activity against human K562 cells up to 25 uM measured after 72 hrs by MTT assay; type: functional, cell-based; how it was run: as §1
# HepG2 [44] = experiment: Inhibition of beta-tubulin polymerization in human HepG2 cells assessed as mitotic slippage at 185 to 190 nM measured after 24 hrs by DAPI staining based immunofluorescence analysis; type: cell-based; how it was run: as §4
structure (smiles),measurement,setting,value
COc1ccc(/C=C\c2ccc3c(c2)oc(=O)n3C)cc1OC,pIC50,[1],< 4.30
same,pIC50,[2],< 4.30
same,pIC50,[3],4.42
COc1cc(/C=C\c2ccc3oc(=O)n(C)c3c2)cc(OC)c1OC,pIC50,[1],< 4.30
same,pIC50,[2],< 4.30
same,pIC50,[3],4.40
COc1ccc(/C=C\c2cccc3oc(=O)n(C)c23)cc1OC,pIC50,[1],< 4.30
same,pIC50,[2],5.68
same,pIC50,[3],< 4.30
COc1ccc(/C=C\c2cccc3oc(=O)n(C)c23)cc1,pIC50,[1],4.40
same,pIC50,[2],6.02
same,pIC50,[3],4.79
COc1ccc(/C=C\c2cc(OC)c(OC)c(OC)c2)cc1O [COMBRETASTATIN A4],Survival,[4],15%
same,inhibition,EA.hy 926 [5],Active
same,Survival,[6],35%
same,Activity,[7],Active
same,viability at 72 h,[8],40%
same,pIC50,[9],5.93
same,Activity,HepG2 [10],Active
same,Activity,[11],Active
same,TIME,Sus scrofa [12],0.383 h
same,Activity,[13],Active
same,pIC50,[1],6.77
same,pIC50,[2],> 7.00
same,pIC50,[3],6.96
same,Activity,EA.hy 926 [14],Active
same,Activity,[15],Active
same,pIC50,[16],6.36
same,pIC50,[17],5.52
same,inhibition,Sus scrofa [18],Active
same,Activity,HepG2 [19],20%
same,pIC50,[20],5.58
same,inhibition,Sus scrofa [21],Active
same,Activity,[22],77%
same,Survival,[23],50%
same,Activity,EA.hy 926 [24],20%
same,Activity,[25],9%
same,Activity,[26],33%
COc1ccc(/C=C\c2ccc3c(c2)oc(=O)n3C)cc1,pIC50,[1],< 4.30
same,pIC50,[2],< 4.30
same,pIC50,[3],< 4.30
COc1cc(/C=C\c2cccc3c2oc(=O)n3C)cc(OC)c1,pIC50,[1],5.02
same,pIC50,[2],6.02
same,pIC50,[3],5.37
COc1cc(/C=C\c2ccc3c(c2)oc(=O)n3C)cc(OC)c1OC,Ratio IC50,A549,50
same,inhibition,Sus scrofa [27],Dose-dependent effect
same,Activity,[7],Active
same,pIC50,[28],6.77
same,pIC50,[29],7.15
same,Activity,[30],Non-Toxic
same,Activity,HepG2 [31],Active
same,Activity,HepG2 [10],Active
same,Activity,HepG2 [32],Active
same,inhibition,HepG2 [33],Active
same,Activity,HepG2 [34],20%
same,Activity,[11],Active
same,TIME,Sus scrofa [12],0.333 h
same,Activity,[13],Active
same,pIC50,[1],6.55
same,inhibition,HepG2 [35],Active
same,pIC50,[2],6.14
same,pIC50,[3],6.72
same,Activity,EA.hy 926 [14],Active
same,viability at 72 h,[36],70%
same,Activity,[15],Active
same,pIC50,[16],7.30
same,pIC50,[17],7.22
same,pIC50,[37],7.22
same,Ratio IC50,HT-29,>10
same,inhibition,Sus scrofa [18],Active
same,Activity,[38],6%
same,pIC50,[20],6.60
same,inhibition,Sus scrofa [21],40%
same,Activity,[22],80%
same,Ratio IC50,Colon 26,9
same,Activity,EA.hy 926 [39],20%
same,inhibition,HepG2 [40],Active
same,inhibition,EA.hy 926 [41],Active
same,inhibition,HepG2 [42],Active
same,Activity,[25],9%
same,Activity,EA.hy 926 [43],Active
same,Activity,K562,Active
same,inhibition,HepG2 [44],Active
same,Activity,[26],39%
